Experimental data from different studies.
HTR7: 5-hydroxytryptamine receptor 7 (HTR7, Homo sapiens, UniProt P34969)
OR5K1: OR5K1 (Homo sapiens, UniProt Q8NHB7)
STAT3: Signal transducer and activator of transcription 3 (STAT3, Homo sapiens, UniProt P40763)
SIRT6: NAD-dependent protein deacylase sirtuin-6 (SIRT6, Homo sapiens, UniProt Q8N6T7)
PKM: Pyruvate kinase PKM (PKM, Homo sapiens, UniProt P14618)
CDK2: Cyclin-dependent kinase 2 (CDK2, Homo sapiens, UniProt P24941)
HTR6: 5-hydroxytryptamine receptor 6 (HTR6, Homo sapiens, UniProt P50406)

Compound | target | assay | conditions | endpoint | value
Cc1cc2nc3c(=O)[nH]c(=O)nc-3n(C[C@H](O)[C@H](O)[C@H](O)COP(=O)(O)OP(=O)(O)OC[C@H]3O[C@@H](n4cnc5c(N)ncnc54)[C@H](O)[C@@H]3O)c2cc1C | Nucleolysin TIAR (Homo sapiens, UniProt Q01085) | binding | lysate | Kd | 0.011 µM
CN(C)CCC=C1c2ccccc2CCc2ccccc21 | HTR7 | ligand displacement, radioligand | cell membranes | Ki | 0.096 µM
Cc1cnc(C)cn1 | OR5K1 | cAMP, agonist | – | EC50 | > 1500 µM
CN(CC(=O)N(Cc1ccc2ccccc2c1)c1ccc(C(=O)O)c(O)c1)S(=O)(=O)c1c(F)c(F)c(F)c(F)c1F | STAT3 | ligand displacement, FP | – | Ki | 32.5 µM
Cc1cnc(-c2ccc(-c3ccc(NC(=O)Nc4c(F)cc(F)cc4F)cc3F)c3c2C(=O)NC3)[nH]1 | Vascular endothelial growth factor receptor 3 (FLT4, Homo sapiens, UniProt P35916) | binding, competition with immobilised ligand | – | Kd | 0.016 µM
NC(=O)c1ccc(C(=O)NOCc2ccccc2Br)cc1 | SIRT6 | enzyme activity, inhibitor, fluorescence | – | IC50 | 9.55 µM
Cc1ccc(NS(=O)(=O)c2ccc3c(c2)CCC(=O)N3)cc1F | PKM | enzyme activity, activator | – | AC50 | 0.54 µM
CC(C)[C@@H](CC[C@@H](C)[C@H]1CC[C@H]2[C@@H]3[C@H](O)C[C@H]4C[C@@H](NCCCNCCCCNCCCN)CC[C@]4(C)[C@H]3CC[C@]12C)OS(=O)(=O)O | Receptor-type tyrosine-protein phosphatase R (PTPRR, Homo sapiens, UniProt Q15256) | enzyme activity, inhibitor | – | Ki | 25 µM
CC(=O)N=S(=O)(O)c1ccc(N/C=C2\C(=O)Nc3ccc4ncsc4c32)cc1 | CDK2 | binding, ITC | – | Kd | 0.194 µM
C=Cc1cnccn1 | OR5K1 | cAMP, agonist | – | EC50 | > 1500 µM
Cc1ccc(NS(=O)(=O)c2cc3c(cc2Cl)CCC(=O)N3)cc1Cl | PKM | enzyme activity, activator | – | AC50 | 0.09 µM
Nc1nc2c(ncn2[C@@H]2O[C@H](COP(=O)(O)OP(=O)(O)O)[C@@H](OP(=O)(O)OP(=O)(O)O)[C@H]2O)c(=O)[nH]1 | icd (Escherichia coli, UniProt P08200) | binding, ITC | – | Kd | 132 µM
Cc1ccc(NS(=O)(=O)c2cc3c(cc2NC(C)CO)NC(=O)CC3)cc1C (stereo not drawn) | PKM | enzyme activity, activator | – | AC50 | 0.23 µM
CC(C)(C)c1ccc(CONC(=O)c2ccc(C(N)=O)cc2)cc1 | SIRT6 | enzyme activity, inhibitor, fluorescence | – | IC50 | 2.79 µM
O=C1c2ccccc2CCN1CCCCN1CCN(c2cccc(Cl)c2Cl)CC1 | HTR6 | ligand displacement, radioligand | – | Ki | 0.544 µM
CC(N)c1ccc(C(=O)NOCc2ccc(C(F)(F)F)cc2)cc1 (stereo not drawn) | SIRT6 | enzyme activity, inhibitor, fluorescence | – | IC50 | 2.64 µM
C[C@@H](CO)Nc1cc2c(cc1S(=O)(=O)Nc1ccc(F)c(Cl)c1)CCC(=O)N2 | PKM | enzyme activity, activator | – | AC50 | 0.13 µM
O=C(Nc1cc(C2CCCCC2)[nH]n1)c1ccc(Br)cc1 | CDK2 | binding, ITC | – | Kd | > 100 µM
CC(=O)N[C@H](C(=O)N[C@@H](CC(N)=O)C(=O)N[C@@H](CCCCN)C(=O)N[C@@H](C)C(=O)N[C@@H](CC(C)C)C(=O)N1CCC[C@H]1C(=O)N[C@@H](C)C(=O)N[C@@H](CC(C)C)C(=O)N1CCC[C@H]1C(=O)N[C@H](C(=O)N[C@@H](C)C(N)=O)C(C)C)C(C)C | Tyrosine-protein kinase Fyn, SH3 (FYN, Homo sapiens, UniProt P06241) | binding, ITC | pH 7 | Kd | 70 µM
NC(=O)c1ccc(C(=O)NOCc2cccc3ccccc23)cc1 | SIRT6 | enzyme activity, inhibitor, fluorescence | – | IC50 | 2.89 µM

Compound | target | assay | conditions | endpoint | value
Cc1ccc(NS(=O)(=O)c2cc3c(cc2Cl)NC(=O)CO3)cc1C | PKM | enzyme activity, activator | – | AC50 | 0.26 µM
CN(CC(=O)N(Cc1cc(C(C)(C)C)cc(C(C)(C)C)c1)c1ccc(C(=O)O)c(O)c1)S(=O)(=O)c1c(F)c(F)c(F)c(F)c1F | STAT3 | ligand displacement, FP | – | Ki | 37.5 µM
c1cnc2cc3c(cc2n1)[C@@H]1CNC[C@H]3C1 | Neuronal acetylcholine receptor subunit alpha-4/beta-2 (Mus musculus, UniProt O70174+Q9ERK7) | ligand displacement, radioligand | cell membranes | Ki | 0.00299 µM
Cc1ccc(NS(=O)(=O)c2cc3c(cc2NC(C)C)NC(=O)CC3)cc1C | PKM | enzyme activity, activator | – | AC50 | 0.57 µM
CC(C)c1nc2cc(OCCCCN3CCN(c4cccc5c4OCCO5)CC3)ccc2s1 | HTR6 | cell-free assay, radioligand | – | Ki | 2.3 µM
CC1=C(/C=C/C2=CCC[C@@]3(C)[C@H]2CC[C@@H]3[C@@](C)(O)CCCC(C)C)C[C@@H](O)CC1 | Oxysterols receptor LXR-beta (NR1H2, Homo sapiens, UniProt P55055) | coactivator recruitment, agonist, TR-FRET | – | EC50 | 0.01 to 0.1 µM
Cc1cccc(CONC(=O)c2ccc(C(N)=O)cc2)c1 | SIRT6 | enzyme activity, inhibitor, fluorescence | – | IC50 | 3.94 µM
Cc1cnc(C)c(C)n1 | OR5K1 (Homo sapiens, UniProt Q8NHB7, A2T/T15M/Y193C) | cAMP, agonist | – | EC50 | 419 µM
CN1CCN(C2=Nc3cscc3/C(=C/C#N)c3cscc32)CC1 | HTR7 | ligand displacement, radioligand | cell membranes | Ki | 0.153 µM
Cc1ccc(NS(=O)(=O)c2cc3c(cc2-c2ccccc2)NC(=O)CO3)cc1C | PKM | enzyme activity, activator | – | AC50 | > 20 µM
CCCCN1CCC(COC(=O)c2ccc(N)c(OCF)c2)CC1 | HTR6 | cell-free assay, radioligand | – | Ki | > 10 µM
NC(=O)c1ccc(C(=O)NOCc2cccc(-c3ccccc3)c2)cc1 | SIRT6 | enzyme activity, inhibitor, fluorescence | – | IC50 | 3.34 µM
CN1CCC(=C2c3ccccc3C=Cc3ccccc32)CC1 | HTR7 | ligand displacement, radioligand | cell membranes | Ki | 0.024 µM
Cc1nccnc1C | OR5K1 | cAMP, agonist | – | EC50 | > 1500 µM
NC(=O)c1ccc(C(=O)NOCc2ccc(Sc3cccc(F)c3)c(C(F)(F)F)c2)cc1 | SIRT6 | enzyme activity, inhibitor, fluorescence | – | IC50 | 1.02 µM
C[C@H](NC(=O)CNC(=O)[C@@H]1CCCN1C(=O)[C@@H]1CCCN1C(=O)[C@H](C)NC(=O)[C@H](CCC(N)=O)NC(=O)CNC(=O)[C@@H]1CCCN1C(=O)[C@H](Cc1ccc(O)cc1)NC(=O)[C@H](C)NC(=O)CNC(=O)[C@@H]1CCCN1C(=O)[C@@H]1CCCN1C(=O)[C@H](C)NC(=O)[C@H](CCC(N)=O)NC(=O)CNC(=O)[C@@H]1CCCN1C(=O)[C@H](Cc1ccc(OP(=O)(O)O)cc1)NC(=O)[C@H](C)NC(=O)CN)C(=O)O | STAT3 | binding, ITC | pH 7.5 | Kd | ~40 µM
CNc1cc2c(cc1S(=O)(=O)Nc1ccc(C)c(C)c1)CCC(=O)N2 | PKM | enzyme activity, activator | – | AC50 | 0.44 µM
NC(=O)c1ccc(C(=O)NOCc2ccc(Sc3ccccc3)c(C(F)(F)F)c2)cc1 | SIRT6 | enzyme activity, inhibitor, fluorescence | – | IC50 | 1.63 µM
CCc1nc2cc(OCCCCN3CCC(c4cccc(Cl)c4Cl)CC3)ccc2s1 | HTR6 | cell-free assay, radioligand | – | Ki | 0.96 µM
